Results from PubChem BioAssay AID624466 (The Scripps Research Institute Molecular Screening Center, 2012).
About 5,400 (1.5%) of roughly 360,000 compounds were called active.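 The calls were made as follows: active = inhibition above a per-plate cutoff, the mean inhibition of test compounds on that plate plus 3 SD (cut at about 49% in these data); inactive = the rest.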 The list comes from a sample in which actives are over-represented; it also holds similar structures and randomly drawn compounds.

biological target: Trace amine-associated receptor 1 (Homo sapiens) (UniProt Q96RJ0); assay: blockers of beta-PEA-driven TAAR1 calcium signal – Fluo-8 calcium fluorescence, CHO RD-HGA16 cells, primary screen (AID 624466); details: CHO RD-HGA16 TAAR1, Fluo-8 calcium fluorescence, antagonist; at 3 µM; hits give high values;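 also: 0% = DMSO plus EC80 beta-PEA response and 100% = DMSO alone without agonist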
Procedure, shortened: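 Assay system: CHO-derived RD-HGA16 cells stably expressing human TAAR1 plus Gα16. Timing: 140 s kinetic read after compound, 140 s after agonist. Technique: kinetic Fluo-8 calcium fluorescence measurement. Measure: % inhibition of agonist calcium response.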

Trace amine-associated receptor 1 (Homo sapiens), sequence (Q96RJ0 whole entry, looked up): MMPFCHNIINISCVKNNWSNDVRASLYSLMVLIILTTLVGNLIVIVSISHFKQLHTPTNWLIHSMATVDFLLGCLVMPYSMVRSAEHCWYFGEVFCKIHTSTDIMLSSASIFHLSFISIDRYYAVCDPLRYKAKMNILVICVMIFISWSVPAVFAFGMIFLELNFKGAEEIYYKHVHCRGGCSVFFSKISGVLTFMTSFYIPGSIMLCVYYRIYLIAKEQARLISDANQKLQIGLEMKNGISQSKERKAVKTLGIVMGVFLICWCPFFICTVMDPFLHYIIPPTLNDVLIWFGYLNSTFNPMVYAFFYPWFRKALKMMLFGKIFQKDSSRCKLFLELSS

inhibition, inactive:
COc1cccc(-c2cc(CNC(=O)[C@@H](Cc3ccccc3)NC(=O)[C@H]3O[C@@H](n4cnc(C(N)=O)n4)[C@H](O)[C@@H]3O)no2)c1 -23.1%
COc1ccc(C(=O)NCC[N+](C)(C)C)cc1 -19.6%
NS(=O)(=O)c1ccc(CNC(=O)c2cccc(S(=O)(=O)N3CCc4ccccc43)c2)cc1 -6.37%
C/C(=N\Nc1nc(Nc2ccccc2)nc(N2CCOCC2)n1)c1cccs1 9.62%
COc1ccc(CCNC(=O)C2CCCN(S(=O)(=O)c3ccc(OC)cc3)C2)cc1 (stereo not given) 5.88%
S=C(Nc1cccc(Br)c1)N1CCn2cccc2C1c1cccnc1 (stereo not given) -5.72%
COc1cc(OC)cc(-c2c(C#Cc3ccsc3)c3cc(-c4ccc(OC)cc4F)ccc3n2C)c1 10.3%
COc1ccc2[nH]cc(CCN3C(=O)c4ccc(C(=O)O)cc4C3=O)c2c1 -11.2%
Cc1ccc2nc(SCC(=O)Nc3cccc4ccccc34)nc(=O)n2c1 -20.9%
CCOC(=O)C1=C(C(=O)OCC)C2N(Cc3ccc(C#N)cc3)c3ccccc3[C@@]23C[C@@H](C(=O)OC)N(S(=O)(=O)c2ccc(F)cc2)C3=N1 (stereo not given in full) -16.3%
CC(=O)OCC1(O)CC23CCC4c5ccoc5CCC4(C)C2CCC1C3 (stereo not given) 13.6%
CCN1CCN(C(=O)c2cc3cc4ccc(OC)cc4nc3s2)CC1 0.15%
CCc1ccc(C2=CC(=O)CC(C)(C)C2=O)cc1 -8.28%
Cc1ccccc1CN1C(=O)CSCC1(C)C(=O)Nc1c(C)cccc1C (stereo not given) -0.37%
C[C@H]1CN([C@@H](C)CO)S(=O)(=O)c2ccc(-c3cccc(F)c3)cc2O[C@@H]1CN(C)C -12.6%
Cc1ccc2nc(-c3ccncc3)cc(C(=O)Nc3ccc(OC(F)F)cc3)c2c1 -4.36%
COc1ccc(S(=O)(=O)N2CCC(C(=O)NCCC(=O)NCc3cccc(OC)c3)CC2)cc1 -10.5%
CCOc1ccc(NC(=O)[C@H](C)NC(=O)C2CC(=O)N(c3ccc(OC)cc3)C2)cc1 (stereo not given in full) -34.6%
Cn1nnc(NC(=S)NC(=O)c2ccccc2)n1 -35%
COC(=O)c1ccccc1SC1CC(=O)N(c2cccc(C)c2)C1=O (stereo not given) -3.32%
COc1ccc(OC)c2[nH]c(=O)c(CCNC(=O)C(C)(C)C)cc12 -17%
CC(C)n1ncc2c(C(=O)Nc3ccc(CC#N)cc3)cc(C3CC3)nc21 35.5%
O=C1N[C@@H](c2ccccc2)COC(=O)[C@H](Cc2ccc(F)cc2)C/C=C\C[C@@H]1CC(=O)N(CCO)Cc1ccccc1 42.8%
S=C(Nc1ccc(Br)cc1Cl)NC1CCN(Cc2ccccc2)CC1 0.09%
O=S(=O)(NCCc1ccccn1)c1cc(Cl)cc(Cl)c1O -19.9%
COc1cc(/C=N/NC(=S)Nc2cccnc2)cc(OC)c1O -25%
C/C(N)=C(/C#N)C(=O)COC(=O)c1cc(-c2ccc(C)cc2)nc2ccccc12 -4.69%
CC1CCCCN1C(=S)NCc1ccccc1 (stereo not given) -12.2%
O=C(NCc1ccccc1)C1c2ccccc2OCC(=O)N1CCCN1CCOCC1 (stereo not given) -17.4%
COc1cccc(N2CCN(C(=O)C3CCCN(S(=O)(=O)c4cnc[nH]4)C3)CC2)c1 (stereo not given) -6.44%
COC(=O)Cc1nnn2c1[C@H](C)[C@@H](OC)c1cc(Br)ccc1-2 1.99%
C=CC[C@@H](Cc1ccc(F)cc1)C(=O)OC[C@H]1CCCN1C(=O)[C@H](CC=C)CC(=O)N(CCO)Cc1ccccc1 39.6%
CCCNC(=O)C1(C)CCN(Cc2csc(-c3ccc(Cl)cc3)n2)C1 (stereo not given) -5.66%
CN(Cc1ccccc1)C(=O)COC(=O)c1ccccc1Nc1ccccc1 22.9%
Cc1ccc(C(=O)N/C(=C\c2cn(S(=O)(=O)N(C)C)c3ccccc23)C(=O)N2CCCC2)cc1 39.7%
Cc1cc(C)n2nc(C(=O)Oc3ccc4c(c3)OCO4)nc2n1 2.03%
COc1ccc(N(CC(=O)N/N=C/c2cccc3c2OCCO3)S(=O)(=O)c2ccc(NC(C)=O)cc2)cc1 29.3%
CN(C)C(=O)N1CCN(C(=O)[C@@H](Cc2ccccc2)NC(=O)[C@H]2O[C@@H](n3ccc(N)nc3=O)[C@H](O)[C@@H]2O)CC1 -11.3%
C=CCCN(Cc1ccccc1)S(=O)(=O)c1ccccc1Br 35.3%
O=C(O)c1ccc(-n2cccc2)cc1O 6.36%
COc1ccc(/C=C/C(=O)OCC(=O)NC2CCCCCC2)cc1OC -27.2%
Nc1[nH]c(C(=O)c2ccccc2)c(-c2ccc(Cl)cc2Cl)c1C(=O)c1ccccc1 -37.8%
CC(=O)Nc1ccc(NC(=O)C2CCCN(S(=O)(=O)c3ccc(Cl)cc3)C2)cc1 (stereo not given) 9.58%
OC(CCl)CCl -9.09%
O=C(Nc1ccc(S(=O)(=O)N2CCCCCC2)cc1)c1c(F)cccc1F -11.6%

inhibition, active:
C[C@@H]1CN([C@@H](C)CO)S(=O)(=O)c2ccc(C#Cc3cccc(F)c3)cc2O[C@H]1CN(C)S(=O)(=O)c1cn(C)cn1 68.3%
O=C1NC[C@@H](c2ccccc2)OC(=O)[C@H](Cc2ccc(F)cc2)CC/C=C/C[C@H]1CC(=O)N(CCO)Cc1ccccc1 74%
CCOc1ccc(C(=O)NC(=S)Nc2ccc(N3CCOCC3)c(Cl)c2)cc1[N+](=O)[O-] 51.3%
COc1ccc(C(C(=O)NCc2ccccc2)N(Cc2cccs2)C(=O)c2cnccn2)cc1 (stereo not given) 53.3%
Cc1cccc(NC(=O)c2nc[nH]c2C(=O)NCC(=O)OCc2ccccc2)c1 64%
COc1ccc(CN(C)C(=O)c2cc(-c3ccc(C)cc3C)nc3ccccc23)c(OC)c1OC 72.6%
CSC(=S)N/N=C/c1c[nH]c2ccccc12 88.6%
CCCCCc1c(Cc2ccccc2)ncn1CCc1ccccc1OC 66.2%
Cc1ccc(NC(=O)c2ccc(CSc3ncnc4nc[nH]c34)cc2)c(C)c1 56.7%
CCCCn1c(SCc2ncc(-c3ccccc3)o2)nc2cc(S(N)(=O)=O)ccc21 63.4%
